# Assay results: ChEMBL document CHEMBL5038619, “Interfering with the Tumor-Immune Interface: Making Way for Triazine-Based Small Molecules as Novel PD-L1 Inhibitors” (J Med Chem, 2021)
# Activity calls are given as the source filed them. The calls are words filed in the database; no cut-off is given here.
# What was measured:
# [1] = target: T1, Programmed cell death protein 1/Programmed cell death 1 ligand 1 (Homo sapiens, UniProt Q9NZQ7); experiment: Inhibition of human recombinant PD-1/PDL-1 interaction measured by HTRF assay; type: protein-complex assay
# [2] = target: T1, Programmed cell death protein 1/Programmed cell death 1 ligand 1; experiment: Inhibition of PD-1/PDL-1 (unknown origin) binding; type: protein-complex assay
# HaCaT [3] = experiment: Cytotoxicity against human HaCaT cells assessed as reduction in cell viability at 10 uM for 48 hrs by CCK-8 assay; type: toxicity, cell-based
# Method in brief: (§1)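 Cells were seeded at 1×10^4/well in triplicate and exposed to 0.1–100 μM compound with DMSO held at 0.02% in all wells. Untreated wells served as reference. After 24 or 48 h at 37 °C, 5% CO2, viability was read by CCK-8 at 450 nm (reference 600 nm). Results are percent survival versus untreated, mean ± SD of three independent experiments in triplicate.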
# HCC827 [4] = experiment: Cytotoxicity against human HCC827 cells assessed as reduction in cell viability at 10 uM for 24 hrs by CCK-8 assay; type: toxicity, cell-based; conditions: hcc827, 24 h; method in brief: as §1
# HCC827 [5] = experiment: Immunomodulatory activity in human HCC827 cells expressing PD-L1 assessed as morphological changes at 1 uM measured after 48 hrs by phase-contrast microscopy; type: functional, cell-based
# PC-9 [6] = experiment: Immunomodulatory activity in human PC9 cells expressing PD-L1 co-cultured stimulated PMBC cells assessed as IFN-gamma release level at 1 uM measured after 48 hr by ELISA; type: functional, cell-based
# Method in brief: (§2)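 Co-culture: PC9 or HCC827 cells (2×10^5/well) plus 2×10^6 PBMCs, 1 μM compound, then anti-CD3/anti-CD28 TransAct (1 μg/mL each) 1 h later. After 48 h, IFN-γ in the medium was measured by sandwich ELISA (450 nm). Values are mean ± SD of three independent experiments in triplicate; two-sided t-test.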
# [7] = Cytotoxicity against human PBMC cells assessed as reduction in cell viability at 100 uM for 48 hrs by CCK-8 assay; type: toxicity, cell-based; method in brief: as §1
# HCC827 [8] = experiment: Immunomodulatory activity in human HCC827 cells expressing PD-L1 co-cultured stimulated PMBC cells assessed as IFN-gamma release level at 1 uM measured after 48 hr by ELISA; type: functional, cell-based; method in brief: as §2
# PC-9 [9] = experiment: Immunomodulatory activity in human PC9 cells expressing PD-L1 co-cultured stimulated PMBC cells assessed as induction of apoptosis at 1 uM for 48 hr by Annexin V-FITC and propidium iodide based flow cytometry; type: functional, cell-based
# Method in brief: (§3)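 In the same PBMC/cancer-cell co-culture (1 μM compound for 1 h before TransAct anti-CD3/CD28 stimulation, 1 μg/mL each), cells were harvested after 48 h. They were stained with annexin V-FITC/PI and analysed by flow cytometry. Results are mean fraction of annexin V+ cells ± SD, three independent experiments.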
# PC-9 [10] = experiment: Immunomodulatory activity in human PC9 cells expressing PD-L1 assessed as morphological changes at 1 uM measured after 48 hrs by phase-contrast microscopy; type: functional, cell-based
# PC-9 [11] = experiment: Immunomodulatory activity in human PC9 cells expressing PD-L1 co-cultured stimulated PMBC cells assessed as morphological changes at 1 uM measured after 48 hrs by phase-contrast microscopy; type: functional, cell-based
# Method in brief: (§4)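 PC9 or HCC827 cells (2×10^5/well, 24 h) were co-cultured with 2×10^6 PBMCs. Compound was added at 1 μM, and 1 h later PBMCs were stimulated with anti-CD3/anti-CD28 TransAct (1 μg/mL each). Controls were unstimulated PBMCs and untreated cancer cells. After 48 h, phase-contrast microscopy was used to look for junction disruption, nuclear swelling, vacuolization, cytosol shrinkage and membrane rupture.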
# HCC827 [12] = experiment: Cytotoxicity against human HCC827 cells assessed as reduction in cell viability at 10 uM for 48 hrs by CCK-8 assay; type: toxicity, cell-based; conditions: hcc827, 48 h; method in brief: as §1
# [13] = target: Programmed cell death 1 ligand 1 (Homo sapiens) (UniProt Q9NZQ7); conditions: dose 32.0 µM
# HCC827 [14] = experiment: Cytotoxicity against human HCC827 cells assessed as reduction in cell viability at 100 uM for 48 hrs by CCK-8 assay; type: functional, cell-based; method in brief: as §1
# HCC827 [15] = experiment: Immunomodulatory activity in human HCC827 cells expressing PD-L1 co-cultured stimulated PMBC cells assessed as reduction in cell viability at 1 uM for 48 hr by CCK8 assay; type: functional, cell-based
# Method in brief: (§5)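 PC9 or HCC827 cells were co-cultured 48 h with PBMCs, treated with 1 μM compound and stimulated 1 h later with anti-CD3/anti-CD28 (1 μg/mL each). PBMCs were then removed by PBS washes and viability of the remaining cancer cells was read by CCK-8. Results are percent survival versus untreated, mean ± SD of three independent experiments in triplicate.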
# [16] = Cytotoxicity against human PBMC cells assessed as reduction in cell viability at 10 uM for 48 hrs by CCK-8 assay; type: toxicity, cell-based; method in brief: as §1
# PC-9 [17] = experiment: Immunomodulatory activity in human PC9 cells expressing PD-L1 co-cultured stimulated PMBC cells assessed as reduction in cell viability at 1 uM for 48 hr by CCK8 assay; type: functional, cell-based; method in brief: as §5
# HaCaT [18] = experiment: Cytotoxicity against human HaCaT cells assessed as reduction in cell viability at 10 uM for 24 hrs by CCK-8 assay; type: toxicity, cell-based; method in brief: as §1
# PC-9 [19] = experiment: Cytotoxicity against human PC-9 cells assessed as reduction in cell viability at 100 uM for 24 hrs by CCK-8 assay; type: toxicity, cell-based; conditions: pc-9, 24 h; method in brief: as §1
# PC-9 [20] = experiment: Cytotoxicity against human PC-9 cells assessed as reduction in cell viability at 10 uM for 48 hrs by CCK-8 assay; type: toxicity, cell-based; conditions: pc-9, 48 h; method in brief: as §1
# [21] = Cytotoxicity against human PBMC cells assessed as reduction in cell viability at 10 uM for 24 hrs by CCK-8 assay; type: toxicity, cell-based; method in brief: as §1
# PC-9 [22] = experiment: Cytotoxicity against human PC-9 cells assessed as reduction in cell viability at 10 uM for 24 hrs by CCK-8 assay; type: toxicity, cell-based; conditions: pc-9, 24 h; method in brief: as §1
# [23] = Cytotoxicity against human PBMC cells assessed as reduction in cell viability at 100 uM for 24 hrs by CCK-8 assay; type: toxicity, cell-based; method in brief: as §1
# HCC827 [24] = experiment: Immunomodulatory activity in human HCC827 cells expressing PD-L1 co-cultured stimulated PMBC cells assessed as induction of apoptosis at 1 uM for 48 hr by Annexin V-FITC and propidium iodide based flow cytometry; type: functional, cell-based; method in brief: as §3
# PC-9 [25] = experiment: Cytotoxicity against human PC-9 cells assessed as reduction in cell viability at 100 uM for 48 hrs by CCK-8 assay; type: toxicity, cell-based; conditions: pc-9, 48 h; method in brief: as §1
# HCC827 [26] = experiment: Cytotoxicity against human HCC827 cells assessed as reduction in cell viability at 100 uM for 24 hrs by CCK-8 assay; type: toxicity, cell-based; conditions: hcc827, 24 h; method in brief: as §1
# HCC827 [27] = experiment: Immunomodulatory activity in human HCC827 cells expressing PD-L1 co-cultured stimulated PMBC cells assessed as morphological changes at 1 uM measured after 48 hrs by phase-contrast microscopy; type: functional, cell-based; method in brief: as §4
# HaCaT [28] = experiment: Cytotoxicity against human HaCaT cells assessed as reduction in cell viability at 100 uM for 24 hrs by CCK-8 assay; type: toxicity, cell-based; method in brief: as §1
# HaCaT [29] = experiment: Cytotoxicity against human HaCaT cells assessed as reduction in cell viability at 100 uM for 48 hrs by CCK-8 assay; type: toxicity, cell-based; method in brief: as §1
# [30] = target: Programmed cell death 1 ligand 1 (Homo sapiens) (UniProt Q9NZQ7); experiment: Binding affinity to human PD-L1 expressing on exosomes assessed as decrease in […] intensity at 0.5 mM by WL-NMR spectroscopy
# [31] = target: Programmed cell death 1 ligand 1 (Homo sapiens) (UniProt Q9NZQ7); experiment: Binding affinity to human PD-L1 expressing on exosomes assessed as decrease in […] intensity at 0.5 mM by STD-NMR spectroscopy
# T1 sequence (Q15116 whole entry): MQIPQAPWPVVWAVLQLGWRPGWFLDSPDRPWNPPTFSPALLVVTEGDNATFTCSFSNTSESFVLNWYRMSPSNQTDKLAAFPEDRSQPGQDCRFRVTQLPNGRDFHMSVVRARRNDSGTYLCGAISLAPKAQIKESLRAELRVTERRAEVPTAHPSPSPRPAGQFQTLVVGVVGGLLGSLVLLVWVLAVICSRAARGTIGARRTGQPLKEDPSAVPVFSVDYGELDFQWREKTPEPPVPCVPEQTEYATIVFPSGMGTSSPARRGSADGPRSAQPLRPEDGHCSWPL
# T1 sequence (Q9NZQ7 whole entry): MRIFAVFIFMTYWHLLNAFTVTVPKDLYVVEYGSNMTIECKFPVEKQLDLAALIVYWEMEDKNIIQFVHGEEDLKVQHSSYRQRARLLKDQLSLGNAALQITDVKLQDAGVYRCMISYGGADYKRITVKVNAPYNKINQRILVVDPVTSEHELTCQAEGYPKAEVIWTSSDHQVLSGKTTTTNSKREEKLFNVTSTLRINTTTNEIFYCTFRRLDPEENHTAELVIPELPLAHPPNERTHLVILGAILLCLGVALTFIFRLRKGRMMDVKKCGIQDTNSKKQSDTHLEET
# Programmed cell death 1 ligand 1 (Homo sapiens), sequence (Q9NZQ7 whole entry): as above
compound,measurement,setting,value
Cc1c(COc2ncnc(NCCNS(C)(=O)=O)n2)cccc1-c1ccccc1,IC50,[1],0.241 µM
Cc1c(COc2ccc(CN[C@H](CO)C(=O)O)c(OCc3cncc(C#N)c3)n2)cccc1-c1ccccc1,IC50,[2],0.012 µM
COc1nc(OCc2cccc(-c3ccccc3)c2C)ccc1CNCCNC(C)=O,Activity,HaCaT [3],Non-Toxic
same,Activity,HCC827 [4],Non-Toxic
same,Activity,HCC827 [5],inactive
same,Activity,PC-9 [6],Active
same,Activity,[7],Toxic
same,Activity,HCC827 [8],Active
same,Activity,PC-9 [9],Active
same,Activity,PC-9 [10],inactive
same,Activity,PC-9 [11],Active
same,Activity,HCC827 [12],Non-Toxic
same,Tm,[13],53 °C
same,Activity,HCC827 [14],Toxic
same,Activity,HCC827 [15],Active
same,Activity,[16],Non-Toxic
same,Activity,PC-9 [17],Active
same,Activity,HaCaT [18],Non-Toxic
same,Activity,PC-9 [19],Toxic
same,Activity,PC-9 [20],Non-Toxic
same,Activity,[21],Non-Toxic
same,Activity,PC-9 [22],Non-Toxic
same,Activity,[23],Toxic
same,Activity,HCC827 [24],Active
same,Activity,PC-9 [25],Toxic
same,Activity,HCC827 [26],Toxic
same,Activity,HCC827 [27],Active
same,Activity,HaCaT [28],Toxic
same,Activity,HaCaT [29],Toxic
CC(C)(C)OC(=O)NCCNc1nc(OCc2ccccc2)nc(N2CCC[C@H]2C(=O)NCc2ccccc2)n1,IC50,[1],> 5 µM
COC(=O)[C@H](Cc1c[nH]cn1)Nc1nc(OCc2cccc(C#N)c2)nc(OCc2cccc(-c3ccccc3)c2C)n1,IC50,[1],> 5 µM
Cc1c(COc2ncnc(NCCS(N)(=O)=O)n2)cccc1-c1ccccc1,IC50,[1],0.551 µM
Cc1c(COc2nc(N[C@@H](Cc3c[nH]cn3)C(=O)O)nc(OCc3cccc(C#N)c3)n2)cccc1-c1ccccc1,IC50,[1],> 5 µM
CC(=O)NCCNc1nc(O)nc(OCc2cccc(-c3ccccc3)c2C)n1,IC50,[1],> 5 µM
Cc1c(COc2ncnc(N[C@@H](Cc3c[nH]cn3)C(=O)O)n2)cccc1-c1ccccc1,IC50,[1],> 5 µM
CC(=O)NCCNc1nc(OCc2cccc(C#N)c2)nc(OCc2cccc(-c3ccccc3)c2C)n1,IC50,[1],> 5 µM
COc1cc(C(=O)N2CCC3C(c4ccccc4)=CC=CC32)ccc1CNCCO (configuration not stated),IC50,[2],0.132 µM
O=C(O)[C@@H]1CCCCN1Cc1ccc(OCc2cccc(-c3ccccc3)c2Br)c(Br)c1,IC50,[2],0.015 µM
COc1nc(NCCNC(C)=O)nc(OCc2cccc(-c3ccccc3)c2C)n1,IC50,[1],1.53 µM
Cc1c(COc2ccc(CN3CCCC[C@H]3C(=O)NCCN)c(OCc3cccc(C#N)c3)c2)cccc1-c1ccccc1,IC50,[2],0.0091 µM
Cc1c(COc2ccc(CNCCO)n3cnnc23)cccc1-c1ccc2c(c1)OCCO2,IC50,[2],0.0923 µM
CC(=O)NCCNc1nc(C)nc(OCc2cccc(-c3ccccc3)c2C)n1,IC50,[1],> 5 µM
CC(=O)NCCCNc1ncnc(OCc2cccc(-c3ccccc3)c2C)n1,IC50,[1],2.15 µM
CC(=O)NCCNc1ncnc(OCc2cccc(-c3ccccc3)c2C)n1,Activity,HaCaT [3],Non-Toxic
same,Activity,HCC827 [4],Non-Toxic
same,Activity,HCC827 [5],inactive
same,Activity,PC-9 [6],Active
same,Activity,[7],Toxic
same,Activity,HCC827 [8],Active
same,IC50,[1],0.115 µM
same,Activity,PC-9 [9],Active
same,Activity,PC-9 [10],inactive
same,Activity,PC-9 [11],Active
same,Activity,HCC827 [12],Non-Toxic
same,Tm,[13],49 °C
same,Activity,HCC827 [14],Toxic
same,Activity,HCC827 [15],Active
same,Activity,[16],Non-Toxic
same,Activity,PC-9 [17],Active
same,Activity,HaCaT [18],Non-Toxic
same,Activity,PC-9 [19],Toxic
same,Activity,PC-9 [20],Non-Toxic
same,Activity,[21],Non-Toxic
same,Activity,PC-9 [22],Non-Toxic
same,Activity,HCC827 [24],Active
same,Activity,PC-9 [25],Toxic
same,Activity,HCC827 [26],Toxic
same,Activity,HCC827 [27],Active
same,Activity,HaCaT [28],Toxic
same,Activity,HaCaT [29],Toxic
COC(=O)[C@H](Cc1c[nH]cn1)Nc1ncnc(OCc2cccc(-c3ccccc3)c2C)n1,Activity,[30],Active
same,Activity,[31],Active
